NCF1 inh = p47phox (human) inhibition | P14598 | p47phox/p22phox peptide binding, fluorescence polarization, 2 h | inhibition, % at 24.7 µM | hit rate 0.53% among 220,000 | AID 1274;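 active = inhibition above about 30%, limit read from the data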;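 note: 0% = p47phox with labelled peptide and 100% = labelled peptide alone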
Arbovirus anti = arbovirus infection inhibition; arbovirus infection cell-based antiviral screen; hit rate 0.37% among 200,000; inhibition, % at 10 µM; in the data active = inhibition above about 30%
Hck-Nef inh = inhibitors of human Hck kinase activated by Nef | inhibition, % at 20 µM | hit rate 0.68% among 220,000 | Recombinant Hck-YEEI plus Nef, Z-Lyte FRET kinase assay;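 active = Hck-Nef kinase inhibition above about 50%, limit read from the data; inactive = inhibition below that limit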;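 note: 0% = DMSO with Hck plus Nef and 100% = Hck alone without Nef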
Target sequence (P08631 whole entry, looked up): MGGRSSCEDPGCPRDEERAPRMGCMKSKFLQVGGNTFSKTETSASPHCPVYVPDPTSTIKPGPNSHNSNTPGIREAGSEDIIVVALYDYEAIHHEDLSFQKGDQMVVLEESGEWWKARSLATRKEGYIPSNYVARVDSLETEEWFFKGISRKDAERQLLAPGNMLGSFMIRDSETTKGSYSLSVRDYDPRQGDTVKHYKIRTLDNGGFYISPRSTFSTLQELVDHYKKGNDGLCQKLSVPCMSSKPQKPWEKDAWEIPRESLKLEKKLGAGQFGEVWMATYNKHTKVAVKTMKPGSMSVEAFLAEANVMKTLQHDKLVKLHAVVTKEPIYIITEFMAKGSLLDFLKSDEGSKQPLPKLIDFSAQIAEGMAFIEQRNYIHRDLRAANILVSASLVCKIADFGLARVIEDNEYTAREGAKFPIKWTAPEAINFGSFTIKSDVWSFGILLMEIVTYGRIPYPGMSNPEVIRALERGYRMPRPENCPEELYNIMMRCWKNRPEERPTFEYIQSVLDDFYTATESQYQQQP
RAM network inh = inhibitors of the yeast RAM network | S. cerevisiae dse1pr::URA3 reporter, 5-FOA growth OD615, 2 d; analog-sensitive cbk1-as2 kinase mutant strain | hit rate 1.8% among 190,000 | inhibition, % at 50 µM;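 active = inhibition above a set limit, 3 SD over mean compound inhibition, cut at about 8.4% in these data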;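 note: 0% = DMSO-only wells with no growth and 100% = 10 µM 1-NA-PP1 full growth; inhibition rescues growth on 5-FOA so higher OD means more RAM inhibition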
WT yeast gro inh = growth inhibition of WT yeast, mitochondrial fusion screen | hit rate 2.1% among 190,000 | mitochondrial fusion phenotypic screen, WT strain | inhibition, % at 10 µM; in the data active = inhibition above about 58%; tested in S. cerevisiae
Calb biofilm kill = mixture kills Candida albicans biofilm cells. inhibition, % at 7.6 µM. C. albicans biofilm persisters + clotrimazole, fluorescence viability; primary screen in compound mixtures of four per well. hit rate 0.02% among 120,000. AID 1242;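 active = inhibition above 30.3% in the primary screen of four-compound pools, then above 30% when the compound was retested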;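 note: compounds exposed to preformed 24 h biofilms for 48 h; 0% = untreated biofilm control and 100% = clotrimazole plus chlorhexidine kill blank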
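System: C. albicans CAF4-2 wild-type biofilms; Medium: RPMI/MOPS medium, pH 7.0; Reagent: Clotrimazole, 50 µg/mL; Times: biofilm formation 24 h, compound exposure 48 h, 37 °C; Detection: 2-h Alamar Blue fluorescence, 535/590 nm excitation/emission; Evaluation: percent inhibition of biofilm viability.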
* hit, by the source's call; . = no result shown; + = active, no number. Sampled rows, rich in hits. Any-hit rate of the full collection: about 4.6%.

SMILES | NCF1 inh | Arbovirus anti | Hck-Nef inh | RAM network inh | WT yeast gro inh | Calb biofilm kill
COc1c2ccoc2nc2c(OC)c(OCC(OC(C)=O)C(C)(C)O)ccc12 (centres undefined) | 161* | 2 | 11 | 0 | 1 | 18
Cc1ccc(/C=N/n2cc(-c3ccccc3)[nH]c2=S)s1 | -12 | -4 | 17 | 7 | 68* | 14
O=C(C1=C[C@H](c2ccc(C(F)(F)F)cc2)C[C@H](OCc2ccc(CO)cc2)O1)N1CCCCCCC1 | . | -20 | 4 | 8 | 54 | 18
COc1cc(O)c(C(CCN2CCN(c3ccccc3)CC2)c2cc(OC)c(OC)c(OC)c2)c(OC)c1 (centres undefined) | 1 | . | 30 | . | . | 7
COc1cccc2cc(-c3nnc(SCC(=O)NCc4ccccc4)n3C)oc12 | -20 | 1 | -1 | 9.1* | 12 | .
COCc1cc(=O)n2[nH]c(-c3cccs3)cc2n1 | -14 | . | -5 | . | . | 18
Cc1c(C)n(CCc2c[nH]c3ccccc23)ccc1=O | 1 | 9 | 21 | 0 | -9 | 9
O=c1oc(/C=C/c2ccco2)nc2sc3c(c12)CCC3 | -21 | 63* | -1 | 3 | -17 | .
CCCc1cc(-c2n[nH]c(C)c2-c2ccc(C(=O)OCC)o2)c(O)cc1O | -31 | -4 | 24 | 9.6* | 9 | .
CCCNS(=O)(=O)c1ccc(-n2cnnn2)c(OC)c1 | -6 | 4 | 11 | 0 | -2 | -1
CC(=O)N1CCN(c2ccc(NC(=O)c3ccc(OCc4ccccc4)cc3)cc2)CC1 | 0 | 0 | 7 | 6 | 3 | 0
CC1CC(C)CN(c2ncc3c(n2)CC(c2ccccc2)CC3=O)C1 (centres undefined) | -2 | -15 | 0 | 2 | 71* | .
CCN(CC)c1ccc2c(C)c(Cl)c(=O)oc2c1 | -6 | 6 | + | -2 | 11 | 15
COC(=O)c1ccc(COc2ccc(/C=C(\C#N)c3nc4ccccc4[nH]3)cc2OC)o1 | -113 | -5 | 5 | 4 | -11 | .
O=C(CN1C(=O)/C(=C2\SC(=S)N(C3CCS(=O)(=O)C3)C2=O)c2ccccc21)Nc1ccc(F)cc1 (centres undefined) | 26 | . | 48 | . | . | 21
COc1ccccc1NS(=O)(=O)c1cc(NC(=O)/C=C/c2cccs2)ccc1N1CCOCC1 | -37 | 2 | -1 | 4 | 4 | 9
C=CCc1ccccc1OCC(O)CNC(=O)c1ccccc1C(=O)O (centres undefined) | -5 | . | 14 | . | . | 23
CC(C)(C)C(=O)O/N=C(\N)COc1cccc(Cl)c1 | 3 | . | 14 | . | . | 17
O=[N+]([O-])c1c(Nc2ccccn2)cc(Cl)c2nonc12 | -8 | . | 12 | . | . | 10
O=C(O)c1cccc(NN=C2c3ccccc3-c3ccccc32)c1 | -27 | 69* | -3 | 0 | 56 | 15
c1ccc(C2=Nn3c(nnc3-c3cc(-c4ccccc4)n[nH]3)SC2)cc1 | -4 | 0 | 4 | 8.6* | -1 | .
COCCCNC(=O)c1ccccc1Oc1ccccc1 | -7 | -4 | 4 | 0 | 0 | .
O=C(COc1c(F)c(F)c(C(F)(F)F)c(F)c1F)Nc1ccc(N2CCOCC2)c(Cl)c1 | -5 | -12 | 0 | 5 | 70* | .
Cc1cccc(N=C2NC(=O)/C(=C3/C(=O)N(C)c4ccccc43)S2)c1C | 5 | 43* | 10 | 2 | 17 | .
CCCC(=O)Nc1cc(C(=O)O)ccc1Sc1ccc(C)cc1 | -3 | 3 | -1 | 2 | 11 | 12
SMILES | NCF1 inh | Arbovirus anti | Hck-Nef inh | RAM network inh | WT yeast gro inh | Calb biofilm kill
CCOC(=O)c1cc2occc2n1CCCN1C(=O)c2ccccc2C1=O | -11 | -2 | 1 | 9.2* | 25 | .
OCCNC1=NCCN1 | -7 | 0 | 1 | 1 | -6 | .
O=C(O)C1CCCCC1C(=O)NCCCn1ccnc1 (centres undefined) | 36* | 6 | 2 | 0 | 2 | .
CCOC(=O)c1cnc2ccc(C)cc2c1NCCO | 43* | -2 | 11 | 2 | -12 | 8
CCOC(=O)c1ccc(NC(=O)CSc2nc3cccnc3n2C)cc1 | -22 | 12 | 9 | 6 | -5 | 10
CCCCSc1nnc(CNC(=O)C23CC4CC(CC(C4)C2)C3)n1Cc1ccccc1 | -6 | -5 | 0 | 0 | 59* | 9
COc1ccc(S(=O)(=O)n2nc(OC(C)=O)cc2N)cc1 | -6 | 2 | -3 | 0 | 3 | 17
Cc1ccc(C)c(N2CCN(C(=O)c3ccccc3Br)CC2)c1 | -12 | -10 | 1 | -1 | 58* | .
O=C(/C=C/c1ccccc1[N+](=O)[O-])NC1CCCC1 | -14 | 1 | 2 | 4 | 2 | 17
CCCNC(=O)NC(=O)COC(=O)c1ccc(S(=O)(=O)N(C)c2ccccc2OC)cc1 | -7 | -13 | 4 | 0 | -12 | 8
CCOC(=O)c1cc(OC(=O)c2ccccc2OC)n(-c2ccccc2)n1 | 17 | 0 | 0 | 1 | -24 | .
C/C(=N\NC(=O)COc1ccc(C)cc1Br)c1cc([N+](=O)[O-])cs1 | 32* | -29 | 12 | 2 | 4 | 5
CC(=O)N(C(C)=O)N1C(=O)c2cccc3c(N4CCOCC4)ccc(c23)C1=O | -47 | 17 | 12 | 3 | 0 | 4
CC(=O)OCCNc1cc(N2CCN(C)CC2)c2noc3c2c1C(=O)c1ccccc1-3 | 62* | -13 | -2 | 10* | 45 | .
O=C(OCCN1C(=O)c2cccc3c(N4CCOCC4)ccc(c23)C1=O)c1cc(Cl)cc(Cl)c1 | -61 | -12 | -13 | 8.5* | 23 | 15
Cc1ccc(NC(=S)NC2CC3CCC(C2)N3Cc2ccco2)c(C)c1 (centres undefined) | 37* | 15 | 0 | 0 | 16 | .
Cc1cc(N2CC(C)OC(C)C2)nc2ccccc12 (centres undefined) | -6 | -3 | 3 | 3 | -11 | 14
Cc1ccc(C)c(-n2cc(CN3CCCN(C=O)CC3)c(-c3ccccc3)n2)c1 | 0 | 5 | 21 | 0 | 12 | 13
CCCCNC(=O)CSc1nc2ccccc2c(=O)n1CC1COc2ccccc2O1 (centres undefined) | -7 | 2 | 0 | 3 | 15 | .
Cc1cccn2cc(COc3ccc(-c4ccccc4)cc3)nc12 | -34 | 2 | 0 | 0 | 80* | 21
COc1ccccc1N(C)S(=O)(=O)c1ccc(C(=O)O)cc1 | 5 | 11 | 28 | 1 | -20 | 10
CCOc1cccc(C(=O)Nc2ccc3oc(Cc4ccc(Cl)cc4)nc3c2)c1 | -20 | -21 | -20 | 11* | 59* | .
O=C(O)c1cccc(NS(=O)(=O)c2ccc(C3CCCCC3)cc2)c1 | -12 | 7 | 12 | 4 | 19 | 4
Clc1ccc(CSc2cc3c(nn2)-c2ccccc2CC3)cc1Cl | -58 | 10 | -1 | 10* | 37 | .

Screening data deposited in PubChem BioAssay by several laboratories.
